# Data taken from ChEMBL document CHEMBL4513216, “Probing the Open Global Health Chemical Diversity Library for Multistage-Active Starting Points for Next-Generation Antimalarials” (ACS Infect Dis, 2020).
# Assay: Toxicity liver stage against HepG2, at 10uM
# Format: cell-based
# Set-up: test concentration 10 uM, cell line HepG2-A16-CD81EGFP
# Details: human, HepG2-A16-CD81EGFP cells; read-out: INHIBITION
# Procedure, shortened: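 Uninfected HepG2-A16-CD81EGFP cells, 3 × 10^3 per well, 1536-well, plated on prespotted compound at 10 μM final, parasite-free screening media added to match infected plates; puromycin 10 μM positive, DMSO 0.5% negative; run in parallel with 48 h PbLuc assay at 37 °C, 5% CO2; viability by CellTiter-Glo luminescence, normalized to controls.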
row,SMILES,cytotoxicity at 10 µM [%]
1,O=C(Nc1ccc2c(c1)C(=O)NC2=O)c1ccc(Cl)s1,-3.96
2,COc1ccc2[nH]c3c(N(C)CC4OCCO4)ncnc3c2c1,36
3,O=C(NCC(=O)N1CCc2ccccc2C1)c1cnccn1,-4.81
4,CSc1ccccc1NC(=O)c1ccc(N2CCOCC2)nn1,0.951
5,O=C(NCCS(=O)(=O)N1CCN(c2ncccn2)CC1)c1ccccc1,-3.28
6,Cc1nnc(NC(=O)c2c3c(nn2C2CCS(=O)(=O)C2)CCC3)s1 (centres undefined),-14.2
7,COCC(C)(O)CNC(=O)c1cc(-c2ccc(F)cc2)nn1C (centres undefined),-5.1
8,CCS(=O)(=O)N1CCC2(CCCC(=O)N2C)CC1,0.817
9,Cn1cc(CN2CCO[C@H]3CN(Cc4ccsc4)C[C@H]32)cn1,-147
10,Cc1nocc1C(=O)N1CCCC2(CCN(c3ccsc3)C2=O)C1 (centres undefined),-129
11,Cc1nc(CN2CCO[C@H]3CN(C(=O)c4cscn4)C[C@H]32)cs1,-128
12,CNC(=O)CNC(=O)c1ccc(-c2scnc2C)nc1,-4.26
13,CC(=O)N1CCCC1c1nccnc1Nc1ncccn1 (centres undefined),-1.2
14,COc1ccccc1OCC(=O)n1ncc(C#N)c1N,-20
15,CCS(=O)(=O)NCCNc1c(C#N)cnc2c(C)cc(F)cc12,-0.453
16,O=C(c1cnc(-c2ccccc2)s1)N1CCOC2(CCCC2)C1,-1.52
17,CCc1nnc(CN2CC(n3cccn3)C2)o1,-146
18,OCCN1CCN(Cc2coc(-c3ccccc3Cl)n2)CC1,-7.57
19,CN1CCN(C(=O)C2(NC(N)=O)CCCCC2)Cc2ccccc21,-6.32
20,CN(CC(=O)N1CCCC1)C(=O)c1cccn1CCc1ccccc1,6.99
21,COc1ccccc1-c1csc(-c2cccc(C(=O)O)c2)n1,12.3
22,CN1CCOC(CNC(=O)CCc2cc(F)ccc2F)C1 (centres undefined),2.32
23,COc1ccc(-c2csc(-c3cccc(C(=O)O)c3)n2)cc1OC,3.31

row,SMILES,cytotoxicity at 10 µM [%]
1,Clc1ccc2cccnc2c1CNC1CCc2ncnn2C1 (centres undefined),-6.53
2,CC1(C)COCCN1C(=O)Cc1cc(Cl)c2c(c1)OCCO2,1.54
3,CN1CCOC(CNCCCOc2ccc(C#N)cc2)C1 (centres undefined),6.91
4,COC(=O)Cn1ccc(NS(=O)(=O)c2ccc3c(c2)CCC3)n1,10.6
5,Cc1noc(CCNC(=O)NCc2ccc(N3CCCCC3)cc2)n1,9.47
6,O=C(Cc1csc(-c2ccoc2)n1)NCCC(=O)N1CCCCC1,9.13
7,N#Cc1csc(CNCCOc2ccccc2)c1,8.35
8,CN1CCN(C(=O)c2cc(C#N)cs2)c2ccccc2C1,10.2
9,COc1ccc(OC)c(CN(C(=O)c2ccc(C)[nH]c2=O)C2CC2)c1,-1.59
10,O=C1CCN(C(=O)C2(c3ccc(F)cc3)CCOCC2)CCN1,-4.97
11,O=C(NCCc1ccsc1)c1ccoc1,-3.3
12,CCSCCC(C)N(C)C(=O)c1cc(C)on1 (centres undefined),-7.32
13,c1ncn(CCNC2CCCN(Cc3noc(C4CC4)n3)C2)n1 (centres undefined),-2.77
14,N#CCCN(Cc1cccnc1)C(=O)c1ccc(OCC2CC2)cc1,-8.17
15,OC(CN1CCN(CC(F)F)CC1)c1ccc(Br)cc1 (centres undefined),-9.88
16,CN(Cc1ccccc1OC(F)(F)F)C(=O)C1CCCN(C(N)=O)C1 (centres undefined),7.59
17,CC(C)(C)OC(=O)NCC1CCN(C(=O)c2ccccc2O)C1 (centres undefined),-3.73
18,CCN(CC(F)(F)F)C(=O)C1CCCN(Cc2cscn2)C1 (centres undefined),-8.64
19,Oc1ccc2oc3c(c2c1CN1CCOCC1)CCCC3,-0.499
20,CNC(=O)c1cccc(NC(=O)NCc2ccccc2)c1C,-1.67
21,Cc1nn(C)c(N2CCOCC2)c1CNCC1CCN(C2CC2)C1 (centres undefined),-3.32
22,O=C(NCC(O)COc1cccc(F)c1)C1(c2ccc(F)cc2)CC1 (centres undefined),0.884
23,Cc1nonc1NC(=O)C1SCCc2ccccc21 (centres undefined),-3

row,SMILES,cytotoxicity at 10 µM [%]
1,CCc1ccc(C2COCCN2C(=O)Nc2cc(C)on2)o1 (centres undefined),-4.31
2,O=C(Nc1nc(-c2ccccc2)ns1)N1CCC(CO)CC1,9.11
3,Cc1nn(C)c(N(C)C)c1CNCc1ccc(Cn2cccn2)cc1,3.73
4,O=C(NC1CCS(=O)(=O)C1)c1sccc1OC(F)F (centres undefined),-0.699
5,CC(C)(O)CN1CCN(C(=O)c2ccn(-c3cccc(F)c3)n2)CC1,-3.53
6,CCC(O)CN1CCN(C(=O)c2ccn(-c3cccc(F)c3)n2)CC1 (centres undefined),-1.65
7,COc1ccc(-c2nc(CN3CCCS3(=O)=O)co2)cc1,-6.24
8,O=S1(=O)CCCN1Cc1coc(-c2ccc(C(F)(F)F)cc2)n1,-2.04
9,CN(CCn1nc2ccccn2c1=O)CC(=O)N(C)C1CCCCC1,-138
10,COc1c(CNCc2cccnc2N2CCCCC2)c(C)nn1C,-151
11,CCOCCNC(=O)c1cccc(Cn2nc(C)cc2C)c1,-7.69
12,Cc1cc(C(=O)N2CCCC2c2nnc3n2CCCCC3)on1 (centres undefined),1.68
13,CC(=O)Nc1nc(C(=O)NCCOc2ccccc2)cs1,6.11
14,Cc1oc(-c2ccccc2)nc1C(=O)NC1=NCCS1,1.85
15,CN1CCCN(CCCNC2CCc3cc4c(cc32)OCCO4)CC1 (centres undefined),-3.68
16,CCOc1ccccc1OCC(=O)NCc1ncc(C)c(OC)c1C,1.09
17,Cc1cccc2c1C(=O)NC(c1cnc(C3CCC3)s1)N2 (centres undefined),-3.33
18,Cc1cc(N2CCCC(OC(=O)CCN3CCCC3=O)C2)nc(C)n1 (centres undefined),2.58
19,Cc1noc(C)c1CCC(=O)N(C)C(C)c1cccs1 (centres undefined),7.93
20,CCOCCN1CCN(CC(O)c2cc(Cl)ccc2Cl)CC1 (centres undefined),0.858
21,CN(c1ccc(CNc2ccc(Cl)cn2)cc1)S(C)(=O)=O,5.03
22,Cc1ccc(C(=O)N2CC(C(N)=O)O[C@H](C)C2)c(F)c1 (some centres undefined),-5.43
23,COc1cc(Cl)c(NC(=O)NCCn2cccc2)cc1OC,-0.473

row,SMILES,cytotoxicity at 10 µM [%]
1,O=C(CO)N1CCN(S(=O)(=O)CCCF)CC1,-0.655
2,COc1cc(-n2cccc2)c(Cl)cc1C(N)=O,-10.4
3,CNC(=O)c1ccc(N(C)C2CCC2)nn1,4.49
4,CSCc1nc(CCNC(=O)C2CCCN(C(C)=O)C2)cs1 (centres undefined),-4.84
5,CC(C)n1cnnc1CN(C)Cc1ccoc1,3.15
6,CN(C(=O)c1cnc(N2CCOCC2)nc1)C1Cc2ccccc2C1,-3.97
7,NC(=O)CN1CCC(C(=O)NCc2ccc3nonc3c2)CC1,-0.969
8,CSc1ncccc1C(=O)N1CCC2(CC1)c1nc[nH]c1CCN2C,52.6
9,CO[C@H]1CNC[C@@H]1NC(=O)c1cc(C)nc2ccc(C)cc12,1.25
10,COc1ncccc1C(=O)N1CCc2c(ncnc2N2CCOCC2)C1,-3.5
11,O=C(Cn1ccc2ncccc2c1=O)N1CCCCC1,-7
12,O=C(CCc1nc(Cl)n[nH]1)N1CCC2(CCCNC2=O)C1 (centres undefined),-6.37
13,COc1ccc(-n2ccnc2-c2cnc(C(C)C)nc2)cc1C(=O)O,-2.42
14,Cn1cnnc1CC1CCN(Cc2c(Cl)cncc2Cl)CC1,-9.42
15,CN(C)C(=O)N1CCCn2nc(CNC(=O)CCc3cccs3)cc2C1,-5.04
16,CC(C)c1cncnc1-c1cc(F)cc2c1OC(CN)C2 (centres undefined),-4.02
17,Cc1cccc(C2CCCN(C(=O)CN3C(=O)CCNC3=O)C2)c1 (centres undefined),-2.56
18,COC[C@H](C)Nc1cc(C)c2ccc(SC)cc2n1,0.466
19,CC(C)NS(=O)(=O)c1cc(C(=O)O)cc(-c2ccccc2F)c1,-7.56
20,FC(F)C(F)(F)COCc1ncnn1-c1ccc2c(c1)OCO2,-2.82
21,Cn1cc(C(=O)N2CCCCC2CCc2ccc(O)cc2)cn1 (centres undefined),-2.3
22,CCc1nc(C)cc(NC(C)C(=O)Nc2cc(F)ccc2C)n1 (centres undefined),-4.44
23,O=c1[nH]ccn1CCCN1CC=C(c2cnn(-c3ccccc3)c2)CC1,7.95

row,SMILES,cytotoxicity at 10 µM [%]
1,Cc1ccc(S(=O)(=O)N2CCN(C)C3(CCC(=O)N(C)CC3)C2)s1 (centres undefined),8.63
2,CCc1ncc(C(=O)N(C)C2Cc3ccccc3C2)cn1,-1.05
3,COCCc1noc(-c2ccc(-c3ccc(N)nc3)nc2)n1,2.5
4,CCC[C@@H]1CN(Cc2cnc3c(S(C)(=O)=O)cnn3c2)C[C@H]1N(C)C,-2.12
5,CCN1CCc2[nH]cnc2C12CCN(c1ccc(Cl)c(C(=O)O)n1)CC2,2.74
6,CC(C1CCN(Cc2cccc(OC(F)F)c2)CC1)N1CCOCC1 (centres undefined),-9.2
7,COc1ccc(-c2nc3c([nH]2)CCCNC3=O)cc1OC,26.6
8,COc1ccc(-c2cn(CCSc3ncn[nH]3)nn2)cn1,3.36
9,O=C(Cn1nc2ccccc2n1)N1CCCC(O)(CO)C1 (centres undefined),-6.66
10,CN(CCN1CCCCC1)C(=O)c1cc(CN2CCOCC2)on1,-22.7
11,CNc1cc2c(nn1)CCN(C(=O)c1ccc3c(c1)OCO3)C2,6.85
12,CC(NC(=O)NCCS(C)(=O)=O)c1ccc2c(c1)CCC(=O)N2 (centres undefined),1.39
13,Cc1oc(-c2ccco2)nc1CN1CCCC(Cn2cncn2)C1 (centres undefined),-23.5
14,Cc1nc(CN2CCN(C(=O)c3sccc3C)CC2)cs1,0.96
15,O=C(NCC(c1ccccc1)N1CCOCC1)Nc1cn[nH]c1 (centres undefined),-15.8
16,COc1ccc(Cl)cc1CS(=O)(=O)CC(=O)N(C)Cc1ccccc1F,2.53
17,CCOC(=O)N1CCN(c2nc(N)c3ccccc3n2)CC1,-5.52
18,CC(C)OCc1nn(CC2CC2)c2c1CN(Cc1ccco1)CC2,-15.4
19,CNC(=O)CN1CC[C@H]2CN(C(=O)c3ccc(C)cc3)C[C@H]2C1,-4.06
20,Cn1cc(CN2CCc3c(nnn3C)C2COCc2ccccc2)cn1 (centres undefined),-126
21,Cc1cccc(CN2CCc3nnc(CN4CCCCC4)n3CC2)n1,-1.45
22,COCCN1C(=O)[C@@H]2CC[C@H]1CN(C(=O)Cc1c(F)cccc1Cl)C2,-1.02
